Bioassay records deposited in PubChem BioAssay by several laboratories.
RORa activator – activates the human nuclear receptor RORA; activation, % at 10 µM; P35398; CHO-K1 Gal4-RORA LBD luciferase reporter, luminescence; percent increase over mock-subtracted basal signal; 1.5% of 65,000 active;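 active = activation above the mean of all tested compounds plus 3 SD, cut at about 49% in these data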
Target sequence (P35398 whole entry, looked up, the tested form may be a part): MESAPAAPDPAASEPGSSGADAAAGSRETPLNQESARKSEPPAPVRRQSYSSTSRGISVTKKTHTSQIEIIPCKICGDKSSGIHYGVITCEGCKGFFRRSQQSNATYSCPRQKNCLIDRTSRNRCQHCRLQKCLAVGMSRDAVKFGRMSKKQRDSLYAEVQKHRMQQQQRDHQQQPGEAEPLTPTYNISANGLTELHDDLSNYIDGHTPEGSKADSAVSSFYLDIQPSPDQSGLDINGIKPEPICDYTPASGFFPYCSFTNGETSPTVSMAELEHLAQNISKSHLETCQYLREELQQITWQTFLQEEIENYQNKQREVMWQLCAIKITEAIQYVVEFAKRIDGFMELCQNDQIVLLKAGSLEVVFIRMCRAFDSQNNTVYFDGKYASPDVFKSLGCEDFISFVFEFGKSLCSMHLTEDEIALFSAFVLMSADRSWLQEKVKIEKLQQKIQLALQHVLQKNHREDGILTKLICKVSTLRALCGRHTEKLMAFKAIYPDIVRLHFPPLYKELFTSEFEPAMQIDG
ERa coact pot – enhances coactivator binding to human estrogen receptor alpha. P03372. TR-FRET ERalpha-LBD/SRC-Cy5 coactivator binding, 2 h; 100 = basal binding, no effect. coactivator binding (% of control), % at 25.6 µM. 1.3% of 86,000 active; in the data active = activity above about 200%;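 also: binding measured in presence of low estradiol as agonist stimulus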
BAP1 inh – inhibitors of human BAP1 deubiquitinase | calls only at 20 µM | Q92560 | 0.48% of 72,000 active | recombinant BAP1, Ub-AMC hydrolysis fluorescence kinetic; active compounds read low;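 active = activity remaining at or below 50% of control, provided the compound also passes the data quality filters; inactive = the rest, including low values that fail the filters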
ERb coact inh – ER-beta (human) coactivator binding inhibition; Q92731; TR-FRET ER-beta LBD / SRC1-Cy5 peptide binding; receptor agonist-loaded with 1 µM estradiol; inhibition, % at 25.6 µM; 1.3% of 86,000 active; AID 633;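 active = compounds whose percent inhibition of the receptor-coactivator binding signal exceeds about 50% in the single-dose screen, limit read from the data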
SF-1 act – activators of human nuclear receptor SF-1; Q13285; CHO-K1 Gal4-SF-1 LBD luciferase reporter; % increase over DMSO SF-1-specific signal; activation, % at 10 µM; 1.9% of 65,000 active; AID 522;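 active = activation above the mean activation of all tested compounds plus 3 SD, cut at about 50% in these data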
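Test system: CHO-K1 cells with Gal4–hSF-1 LBD chimera plus Gal4-driven luciferase; Input: 4,000 cells/well; Compound: 10 µM only; Times: 20 h compound treatment, 37 °C; Measured by: steady-glow luciferase luminescence, read after 15 min reagent incubation; Measure: percent activation versus DMSO; Control set: DMSO and mock-transfected background; Replicates: one test per compound.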
ERa coact inh – blocks coactivator binding to human estrogen receptor alpha | inhibition, % at 25.6 µM | 1.7% of 86,000 active | TR-FRET ER-alpha LBD / SRC-1 peptide, estradiol-bound; in the data active = inhibition above about 50%
A number is an active result; – = inactive; · = no result shown; [ ] = dose if it differs, or a comment. Rows were chosen to be rich in hits. Some 5.1% of all compounds tested hit in one or more screens of this group.

SMILES	RORa activator	ERa coact pot	BAP1 inh	ERb coact inh	SF-1 act	ERa coact inh
Cc1cc(C)nc(NC(=O)CSc2nn(C)c(=S)s2)n1	–	–	–	–	–	65
COCC(C)NC(=O)c1noc2c1CCc1cc(OC)ccc1-2 (configuration not stated)	–	–	–	–	67.6	–
COc1ccc(-c2nn(C)c(=O)c3ccccc23)cc1NC(=O)COc1ccc(C)cc1	·	487[fluorescence artefact?]	·	–	·	–
CCOC(=O)C1CCCN(C(=O)c2cc3ncc(Br)cn3n2)C1 (configuration not stated)	–	–	–	60[fluorescence artefact?]	–	57
COC(=O)C1=C(C)NC(=O)CC1c1cc(Br)ccc1OC (configuration not stated)	·	·	–	·	·	·
O=C(CSc1nc2ccccc2[nH]1)c1ccc2c(c1)OCO2	51	–	–	–	–	–
O=C(Nc1sc2c(c1C(=O)O)CCC2)c1ccccc1Br	·	·	–	·	·	·
CCN1C(=S)SC(=O)C1=C1C=C(C)N(CCO)C(C)=C1	–	244[fluorescence artefact?]	·	–	–	–
Clc1ccc(-c2nc(-c3ccccn3)no2)cc1Cl	–	265	–	–	–	–
Cc1ccc2c(c1)c1c3n2CCCNC3CCC1 (configuration not stated)	54	·	–	·	–	·
C=CCc1cccc2cc(C(=O)NCc3cccnc3)c(=O)oc12	–	–	–	–	–	81[fluorescence artefact?]
Cc1ccc(-c2csc3nnc(SCc4csc(C)n4)n23)cc1	–	365[fluorescence artefact?]	–	–	–	–
CCNC(=O)NC(=O)CSc1ccc(NC(C)=O)cc1	–	–	–	–	–	–
Cc1cc2cc(CN3C(=O)c4ccccc4C3=O)ccc2n1C	–	299.7[fluorescence artefact?]	–	–	–	–
Cc1cc(C(=O)Nc2sc3c(c2C#N)CCC(C(C)(C)C)C3)no1 (configuration not stated)	–	–	–	–	58	–
Fc1ccccc1CSc1nnc(-c2cccs2)o1	50	–	–	–	92	–
COc1ccccc1C1C(C(=O)OC(C)C)=C(C)NC2=C1C(=O)CCC2 (configuration not stated)	·	·	–	·	·	·
COC(=O)c1c(NC(=O)Cc2cccs2)sc2c1CCCC2	–	–	–	74	–	90[fluorescence artefact?]
CCc1nnc(NC(=O)C2Cc3ccccc3CN2S(=O)(=O)c2ccc(C)cc2)s1 (configuration not stated)	·	–	·	–	·	–
CC12CCCCC1(O)[N+](=O)C1=C(CCCC1)N2[O-] (configuration not stated)	–	–	–	66.5	–	–
Cc1ccc(C(=O)CSc2nc3sc(C)c(C)c3c(=O)[nH]2)cc1C	·	·	–	·	·	·
NC(=O)c1c(NC(=O)c2cc3ccccc3o2)sc2c1CCC2	–	–	–	53	–	62
O=C(Nc1cccc(Cl)c1)c1cnn2cccnc12	–	–	–	–	104.8	–
CCOC(=O)N1CCC(NC(=O)c2cnn3c(C(F)(F)F)cc(-c4cccc(OC)c4)nc23)CC1	–	–	–	51[fluorescence artefact?]	–	72[fluorescence artefact?]
Nc1ccc(C(=O)Nc2nc3ccc4ccccc4c3s2)cc1	·	·	–	·	·	·
SMILES	RORa activator	ERa coact pot	BAP1 inh	ERb coact inh	SF-1 act	ERa coact inh
O=C(NCc1ccco1)c1ccc2c(c1)C(=O)c1ccccc1-2	–	–	–	–	–	–
Cc1ccc(C(=O)Nc2nc3ccc(S(C)(=O)=O)cc3s2)o1	·	–	·	–	·	–
Clc1ccccc1Cn1nnc(-c2cccs2)n1	–	–	–	–	51	–
C=C(c1ccc(O)cc1)c1ccc(O)cc1	–	–	–	–	–	–
CC1CC(C(F)(F)C(F)(F)F)n2nc(C(=O)O)cc2N1 (configuration not stated)	–	–	–	76[fluorescence artefact?]	–	64
Cc1ccc(C(C(=O)NC(C)(C)C)N(Cc2cccs2)C(=O)c2csnn2)cc1 (configuration not stated)	·	–	·	–	·	60
COc1ccccc1C(=O)Nc1cc(-c2nc3ncccc3o2)ccc1C	·	·	–	·	·	·
Cc1cccc(Nc2ncc([N+](=O)[O-])cc2[N+](=O)[O-])n1	·	·	–	·	·	·
COC(=O)c1ccc(NC(=O)c2cccc(OC)c2)cc1	49	–	–	–	–	–
c1c2c(cc3sc(N4CCCCC4)nc13)OCO2	–	–	–	–	–	–
COC(=O)CSc1nc2cc3c(cc2cc1C#N)OCO3	–	284[fluorescence artefact?]	–	–	–	–
CCc1nnc(NC(=O)CSc2nnc(-c3ccccc3NC(=O)c3ccccc3)o2)s1	–	285.2[fluorescence artefact?]	–	–	–	–
CN(C)S(=O)(=O)c1ccc2nc(NC(=O)c3cccnc3)sc2c1	–	–	·	–	62.1	–
COc1ccccc1-c1csc(NC(=O)c2ccc(S(=O)(=O)N3CCCCC3)cc2)n1	·	·	–	·	·	·
O=C(O)c1cc(-c2ccco2)nc2ccccc12	–	–	–	81.7[fluorescence artefact?]	–	74.2
CSc1nc2ccc3nc(NC(=O)c4cccs4)sc3c2s1	–	–	·	79[fluorescence artefact?]	64	69[fluorescence artefact?]
CCOc1ccc2nc(NC(=O)c3cc(OC)c(OC)c(OC)c3)sc2c1	·	·	–	·	·	·
CCOC(=O)c1c(C)nc2c3ccccc3ccn12	–	–	–	–	76	–
c1ccc(-c2nnc3sc(Cc4cccs4)nn23)cc1	–	–	–	56.9	–	64.2[fluorescence artefact?]
Cc1cc(-c2ccccc2)nc(N2CCC(C(=O)NCC3CCCCC3)CC2)n1	·	–	·	–	·	–
Cc1ccc2cc3cc(C(=O)NCc4ccc5c(c4)OCO5)oc3nc2c1	–	–	·	–	–	51[fluorescence artefact?]
Nc1ccc(C(=O)Nc2nc3ccccc3s2)cc1	·	–	·	–	·	–
COCCNC(=O)c1noc2c1CCc1cc(OC)ccc1-2	–	–	–	–	72.0	–
COc1ccc(NC(=O)c2ccc3c(c2)OCO3)cc1Cl	–	–	–	–	53	–
COc1ccc(Nc2ncc3c(n2)CC(c2ccccc2)CC3=O)cc1 (configuration not stated)	–	–	–	–	–	–
SMILES	RORa activator	ERa coact pot	BAP1 inh	ERb coact inh	SF-1 act	ERa coact inh
CCOc1ccc2nc(SCC(=O)N3CCCCCC3)c(C#N)cc2c1	–	–	–	–	–	–
C=CCc1c(C)c2ccc(OC(C)=O)cc2oc1=O	·	·	–	·	·	·
O=C(Nc1nc2ccc(S(=O)(=O)N3CCCC3)cc2s1)c1cccs1	52	–	–	–	–	–
Cc1cc(C)c2oc(-c3ccc(C)c(NC(=O)c4cccc(F)c4)c3)nc2c1	·	·	–	·	·	·
CCOC(=O)CSc1nc2cc3c(cc2cc1C#N)OCO3	–	–	·	–	66	–
Cc1ccc(C)c(NC2=C(Cl)C(=O)N(c3cccc(C)c3C)C2=O)c1	·	·	–	·	·	·
